# DNMT1 inh – human DNMT1 methyltransferase inhibitors, primary screen, biochemical, molecular beacon, fluorescence, HinP1I cleavage, uHTS; inhibition (reported as % activation of signal), % at 10 µM; DNA (cytosine-5)-methyltransferase 1 (Homo sapiens), P26358; 360,000 compounds, 0.83% hits; in the data active = inhibition above about 50%
# Scp1 inh – Scp-1 phosphatase inhibitors, primary screen, biochemical, colorimetric, uHTS; Recombinant Scp1, phosphopeptide, malachite green phosphate absorbance; Carboxy-terminal domain RNA polymerase II polypeptide A small phosphatase 1 (Homo …; inhibition, % at 20 µM; 340,000 compounds, 0.88% hits;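 active = inhibition above about 50% at 20 µM, limit read from the data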;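 note: plate controls were DMSO wells with enzyme for no effect and wells lacking enzyme for full effect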
#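 Test system – truncated SCP-1 phosphatase (76-261aa) · Reagent – Phosphorylated 17-residue peptide substrate · Incubation – 45 min room-temperature reaction, 5 min colour, 30 min stabiliser · Detection – colorimetric phosphate reagent with accelerator and stabiliser, absorbance at 630 nm · Measure – % inhibition at 20 µM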
# SUMO1-SIM PPI – modulators of SUMO1 protein-protein interactions, primary screen, biochemical, uHTS; inhibition, % at 20 µM; SUMO1 binding to a labelled peptide, TR-FRET, 1 h; AID 602429, 2012; 360,000 compounds, 0.33% hits; in the data active = inhibition above about 37%
# STEP block – STEP phosphatase inhibitors, primary screen, biochemical, fluorescence intensity, uHTS | inhibition, % at 20 µM | recombinant STEP, OMFP fluorogenic substrate | 360,000 compounds, 0.25% hits;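 active = inhibition at 20 µM, scaled per plate between control wells, above about 37%, limit read from the data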;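 note: 0% = DMSO with enzyme and substrate and 100% = substrate only without enzyme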
#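 Assay system: isolated STEP enzyme. Buffer or medium: pH 6.0 Bis-Tris with DTT and Tween 20. Also added: fluorogenic phosphatase substrate OMFP at 25 µM final. Dosing: 20 µM, 1% DMSO. Timing: 20 min reaction, room temperature, in the dark. Measured by: fluorescence intensity, excitation 480 nm, emission 540 nm. Evaluation: normalized % inhibition.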
# NadD block – inhibitors of S. aureus NadD, primary screen, biochemical, colorimetric, uHTS. Nicotinate-nucleotide adenylyltransferase NadD (Staphylococcus aureus N315). purified NadD enzyme, colorimetric absorbance read-out. inhibition, % at 20 µM. 360,000 compounds, 0.78% hits. AID 602399, 2012; in the data active = inhibition above about 26%
# LMPTP inh – LMPTP phosphatase inhibitors, primary screen, biochemical, fluorescence intensity, uHTS | 360,000 compounds, 0.22% hits | recombinant LMPTP-A, OMFP fluorogenic substrate | Low molecular weight phosphotyrosine protein phosphatase (Homo sapiens), P24666 | inhibition, % at 20 µM | AID 651560, 2012;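 active = compounds that cut the enzyme signal by at least half of the control window in the single-dose screen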;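 note: plate controls were DMSO wells with enzyme plus substrate for no effect and substrate without enzyme for full effect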
#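 Assay system: LMPTP-A phosphatase enzyme | Input: 0.625 nM enzyme | Also added: Fluorogenic phosphatase substrate OMFP at 400 µM final | Compound dosing: One test concentration per compound, 20 µM, with 3% DMSO overall | Schedule: 50 min enzyme reaction at room temperature, protected from light | Signal: Fluorescence intensity | Benchmarks: no-enzyme and uninhibited controls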
# Scp-1 conf – Scp-1 phosphatase inhibitors, retest, confirmation, biochemical, colorimetric, single concentration; shares compounds with Scp1 inh; recombinant SCP-1 catalytic domain, phosphate release, malachite green absorbance; inhibition, % at 20 µM; 2,500 compounds, 61% hits;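 note: plate controls were DMSO with enzyme for no effect and buffer wells lacking enzyme for full effect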
# MG interference – colorimetric readout interference by compounds, confirmation, artefact control for Scp-1 inhibitor project, biochemical, single concentration | apparent inhibition (interference), % at 20 µM | Colorimetric interference counterscreen, malachite green absorbance 630 nm | 2,500 tested, under 10 active | shares compounds with Scp1 inh | AID 540313, 2011;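 note: compounds added after enzyme reaction finished so only phosphate colour detection is probed; plate controls were DMSO wells with completed Scp-1 reaction for no effect and substrate wells lacking enzyme for full effect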
# Scp-1 Tm shift – Scp-1 binding by thermal shift, confirmation, orthogonal assay for Scp-1 inhibitor project, biophysical, differential scanning fluorimetry; shares compounds with Scp1 inh; AID 540329, 2011; thermal shift relative to vanadate control, % at 40 µM; Recombinant SCP1, Sypro Orange thermal shift Tm; 1,500 compounds, 25% hits;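 active = substances whose mean melting-temperature shift, as a percentage of the reference inhibitor's shift, reaches about 5.3%, limit read from the data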;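 note: 0% = Tm of DMSO wells and 100% = Tm with sodium orthovanadate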
# DNMT1 interf DR – spectral interference with molecular beacon fluorescence, dose response, artefact control for DNMT1 inhibitor project, biochemical, fluorescent molecular beacon; shares compounds with DNMT1 inh; spectral interference counter-screen; IC50, µM; 200 tested, under 10 active; AID 602382, 2012; call rule not given here
# DNMT1 inh conf – DNMT1 methyltransferase inhibitor retest, confirmation, biochemical, molecular beacon, fluorescence, single concentration | shares compounds with DNMT1 inh | DNMT1 molecular beacon HinP1I cleavage | inhibition, % at 10 µM | 2,300 compounds, 8% hits;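 active = average inhibition of at least 30% in the single-concentration confirmation test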
# Beacon interf – beacon fluorescence artifact counter-screen. shares compounds with DNMT1 inh. DNMT1 molecular beacon spectral interference counterscreen, fluorescence 485/520. activation (fluorescence interference), % at 10 µM. 2,300 compounds, 1% hits. AID 602387;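 active = activation of at least 30% at 10 µM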;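 note: DNMT1 catalytic domain with a HinP1I cleavage step and a FAM/dabcyl DNA beacon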
# STEP conf – STEP phosphatase inhibitor hit confirmation, biochemical, fluorescence intensity, single concentration; shares compounds with STEP block; recombinant STEP, OMFP fluorogenic substrate; inhibition, % at 20 µM; 520 compounds, 32% hits; AID 623866, 2012; call rule not given here;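 note: 0% = enzyme with substrate plus DMSO and 100% = substrate without enzyme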
# NadD inh conf – inhibitors of S. aureus NadD, confirmation, biochemical, colorimetric, single concentration. purified S. aureus NadD, colorimetric enzyme assay. 2,000 compounds, 13% hits. AID 624309, 2012. inhibition, % at 20 µM. shares compounds with NadD block; in the data active = inhibition mostly above about 42%, no sharp cut-off; inactive = mostly below about 42%
# * marks the source's active call; other numbers are inactive results; x = not tested or not shown. Hits are enriched below; roughly 2.3% of the tested compounds scored in any of these assays.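 Rule for the calls, unless noted: active = inhibition of at least 30% at 20 µM; inactive = the rest.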
SMILES,DNMT1 inh,Scp1 inh,SUMO1-SIM PPI,STEP block,NadD block,LMPTP inh,Scp-1 conf,MG interference,Scp-1 Tm shift,DNMT1 inh conf,Beacon interf,NadD inh conf,others
CCn1c(N2CCN(C(=S)Nc3ccc(OC)cc3)CC2)nc2ccccc21,1,5,1,2,5,0,x,x,x,x,x,x,
Cc1c2cnn(CC(=O)Nc3c(F)c(F)cc(F)c3F)c(=O)c2c(C)n1Cc1ccccc1F,91*,69*,16,5,32*,15,77*,-6,7.2*,24,-4,46,DNMT1 interf DR=>99
O=C1Nc2ccccc2-n2nnnc2C1N1CCc2ccccc2C1 (configuration not stated),x,x,3,x,x,-1,x,x,x,x,x,x,
O=C1NC(=Nc2ccc(Cl)cc2)/C(=C/c2ccco2)S1,77*,93*,10,61*,37*,38,80*,-8,7.8*,11,2,-1,
CC1CC1C(=O)Nc1ccc(S(=O)(=O)N2CCCCC2)cc1 (configuration not stated),-1,-10,1,-2,-1,0,x,x,x,x,x,x,
Cc1ccc2nc(/C(C#N)=C/c3ccc(-c4cccc([N+](=O)[O-])c4)o3)[nH]c2c1,83*,90*,-5,94*,32*,44,73*,-1,11*,-1,-4,9,
CN(C)C(CNC(=O)c1cc(-c2ccco2)nc2ccccc12)c1ccccc1 (configuration not stated),86*,70*,-8,5,59*,34,55*,-12,13*,46*,-2,59*,DNMT1 interf DR=>99
CC(C)(C)NC(=O)C1C(c2ccc(C(F)(F)F)cc2)=Nc2ccccc2N1C(=O)c1cccc2ccccc12 (configuration not stated),x,x,-8,x,x,1,x,x,x,x,x,x,
O=[N+]([O-])c1ccc(C=NNC(=S)NN=Cc2ccc([N+](=O)[O-])cc2)cc1,88*,88*,92*,96*,35*,75*,55*,-14,12*,1,-12,5,STEP conf=8

# High-throughput results (PubChem)
